CHRM1 antagonist: human M1 muscarinic receptor antagonists, primary screen, CHO-K1 cells, Fluo-8 calcium fluorescence, 1536-well. Muscarinic acetylcholine receptor M1 (Homo sapiens), P11229. CHO-K1 hM1, ACh EC80 antagonist. inhibition, % at 3 µM. hit rate 1.3% among 360,000;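 active means percent inhibition above its own plate's cutoff, namely the mean of that plate's compound wells plus 3 SD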;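 further: peak over basal fluorescence ratio during 140 s after agonist addition; 0% = ACh EC80 plus DMSO and 100% = DMSO alone without agonist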
Target sequence (P11229 whole entry, looked up): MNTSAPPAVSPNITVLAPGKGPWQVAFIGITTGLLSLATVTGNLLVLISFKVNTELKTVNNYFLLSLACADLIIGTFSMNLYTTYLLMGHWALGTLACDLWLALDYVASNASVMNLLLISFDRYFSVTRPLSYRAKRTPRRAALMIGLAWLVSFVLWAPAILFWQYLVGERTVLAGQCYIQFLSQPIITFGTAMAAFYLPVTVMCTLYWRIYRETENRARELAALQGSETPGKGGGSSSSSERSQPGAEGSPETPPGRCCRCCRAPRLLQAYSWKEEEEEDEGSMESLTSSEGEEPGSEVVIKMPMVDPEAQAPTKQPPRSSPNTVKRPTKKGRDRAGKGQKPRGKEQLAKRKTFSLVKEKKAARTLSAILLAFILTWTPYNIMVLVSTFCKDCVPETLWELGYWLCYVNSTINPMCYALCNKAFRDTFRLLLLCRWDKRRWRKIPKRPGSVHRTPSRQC
M1 PAM: human M1 muscarinic receptor positive allosteric modulators, primary screen, CHO-K1 cells, Fluo-8 calcium fluorescence, 1536-well; Muscarinic acetylcholine receptor M1 (Homo sapiens), P11229; CHO-K1 hM1, ACh EC20; 0% = ACh EC20, 100% = maximal ACh; activation, % at 3 µM; hit rate 0.088% among 360,000; in the data active means activation above about 19%, passing the limit was not always enough
CHRM5 antagonist: human M5 muscarinic receptor antagonists, primary screen, CHO cells, Fluo-8 calcium fluorescence; CHO-hM5 cells, ACh EC80; Muscarinic acetylcholine receptor M5 (Homo sapiens), P08912; hit rate 0.59% among 360,000; AID 624040, 2012; inhibition, % at 3 µM;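 active means inhibition above a per-plate cutoff, the mean of that plate's test compounds plus 3 SD, cut at about 27% in these data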;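 further: 0% = acetylcholine EC80 with DMSO and 100% = DMSO without agonist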
M5 ag: human M5 muscarinic receptor agonists, primary screen, CHO-K1 cells, Fluo-8 calcium fluorescence; CHO-K1 hM5 cells; 0% DMSO wells, 100% maximal acetylcholine response; AID 624037, 2012; hit rate 0.19% among 360,000; activation, % at 3 µM; Muscarinic acetylcholine receptor M5 (Homo sapiens), P08912;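 active means activation above the run's mean over test compounds plus 3 SD, cut at about 23% in these data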;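 further: signal is peak over basal fluorescence ratio across the kinetic read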
CHRM1 agonist: human M1 muscarinic receptor agonists, primary screen, Fluo-8 calcium fluorescence, CHO-K1 cells, HTS; activation, % at 3 µM; CHO-K1 hM1, agonist mode; 0% DMSO, 100% acetylcholine EC100; hit rate 0.33% among 360,000; Muscarinic acetylcholine receptor M1 (Homo sapiens), P11229;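 active means activation above the run's mean compound activation plus 3 SD, cut at about 16% in these data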;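 further: peak over basal fluorescence ratio within a 140 s kinetic read after compound addition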
M5 PAM: human M5 muscarinic receptor positive allosteric modulators, primary screen, CHO-K1 cells, Fluo-8 calcium fluorescence; activation, % at 3 µM; CHO-K1 hM5, ACh EC20 PAM; 0% = ACh EC20, 100% = ACh EC100; hit rate 0.3% among 360,000; Muscarinic acetylcholine receptor M5 (Homo sapiens), P08912; AID 624038, 2012;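 active means activation above the run cutoff, the mean activation of all test compounds plus 3 SD, cut at about 18% in these data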
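Assay system: CHO-K1 hM5 cells / Incubation: Fluo-8 loading 80 min at 37 °C plus 30 min room temperature / Technique: Fluo-8 calcium dye fluorescence, kinetic read / Repeats: single replicate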
* = called active by the depositor. Only some compounds are listed: those with a hit (about 2.1% of all), similar ones and a draw of the others.

Results for Cc1csc(NC(=O)c2cc(-c3ccco3)nc3ccccc23)n1 ?
CHRM1 antagonist: -6; M1 PAM: 1; CHRM5 antagonist: -8; M5 ag: 0; CHRM1 agonist: -2; M5 PAM: 2

Results for O=c1c2cc(NC(=S)NCCCN3CCC(Cc4ccccc4)CC3)ccc2nc2n1CCCCC2 ?
CHRM1 antagonist: 67*; M1 PAM: -26; CHRM5 antagonist: 14; M5 ag: 3; CHRM1 agonist: -2; M5 PAM: -20

Results for O=C(CN1CCCCCC1)N1c2ccccc2C=Cc2ccccc21 ?
CHRM1 antagonist: 98*; M1 PAM: -25; CHRM5 antagonist: 80*; M5 ag: -6; CHRM1 agonist: -7; M5 PAM: -16

Results for O=C1c2ccccc2S(=O)(=O)c2cc(C(=O)N(c3ccccn3)c3ccccn3)ccc21 ?
CHRM1 antagonist: 7; M1 PAM: -11; CHRM5 antagonist: -2; M5 ag: 67*; CHRM1 agonist: 51*; M5 PAM: -19

Results for O=C(COc1ccc(Cl)cc1)Nc1ncc([N+](=O)[O-])s1 ?
CHRM1 antagonist: 12; M1 PAM: -1; CHRM5 antagonist: 31*; M5 ag: 4; CHRM1 agonist: 4; M5 PAM: -20

How did CC1=C(C(=O)N2CCOCC2)CC(CC(=O)NC2CCCCC2)C(=O)N1Cc1ccccc1 (configuration not stated) do in these assays?
CHRM1 antagonist: 1; M1 PAM: 1; CHRM5 antagonist: -2; M5 ag: 1; CHRM1 agonist: -1; M5 PAM: 3

What do the screens show for `CN1C(=O)c2cccc3c(N(C)C)ccc(c23)C1=O`?
CHRM1 antagonist: -4; M1 PAM: 3; CHRM5 antagonist: 21; M5 ag: 41*; CHRM1 agonist: 14; M5 PAM: -10

How did Cc1cc(-c2c(C)[nH]n(-c3ccc(Cl)cc3)c2=O)n[nH]1 do in these assays?
CHRM1 antagonist: -10; M1 PAM: 16; CHRM5 antagonist: -10; M5 ag: 3; CHRM1 agonist: 8; M5 PAM: 10

How did CCCCn1c(NC(=O)c2ccccc2)c(C#N)c2nc3ccccc3nc21 do in these assays?
CHRM1 antagonist: 19; M1 PAM: -4; CHRM5 antagonist: 10; M5 ag: 4; CHRM1 agonist: -4; M5 PAM: -4

Results for O=C(Nc1ncc([N+](=O)[O-])s1)c1ccc2c(c1)OCO2 ?
CHRM1 antagonist: 14; M1 PAM: -8; CHRM5 antagonist: 6; M5 ag: 9; CHRM1 agonist: 1; M5 PAM: -8

Results for CCC[C@@H](NS(=O)(=O)c1ccc(C)cc1)C(=O)Oc1ccc2c3c(c(=O)oc2c1)CCC3 ?
CHRM1 antagonist: 38*; M1 PAM: -25; CHRM5 antagonist: 10; M5 ag: 0; CHRM1 agonist: 2; M5 PAM: -15

How did O=C1c2cccc3c(N4CCCCC4)ccc(c23)C(=O)N1c1cccc(O)c1 do in these assays?
CHRM1 antagonist: 32*; M1 PAM: -7; CHRM5 antagonist: 37*; M5 ag: 141*; CHRM1 agonist: 36*; M5 PAM: -19

How did CCN(CC)C(=O)CSc1nc(Cc2ccccc2)nc2ccccc12 do in these assays?
CHRM1 antagonist: 2; M1 PAM: -4; CHRM5 antagonist: -18; M5 ag: 5; CHRM1 agonist: -4; M5 PAM: 8

Results for CCN(CC)CC#CC(O)(c1ccccc1)c1ccccc1 ?
CHRM1 antagonist: 99*; M1 PAM: -38; CHRM5 antagonist: 98*; M5 ag: -11; CHRM1 agonist: -16; M5 PAM: -16

Results for Cc1ccc2c(c1)C(=O)C(=O)N2CCOc1ccccc1 ?
CHRM1 antagonist: 7; M1 PAM: 21; CHRM5 antagonist: 6; M5 ag: 24*; CHRM1 agonist: 6; M5 PAM: 3

What do the screens show for `CCCc1nnc(NC(=O)CCC(=O)N2CCN(Cc3ccc(OC)c(F)c3)CC2)s1`?
CHRM1 antagonist: 49*; M1 PAM: -21; CHRM5 antagonist: -10; M5 ag: -5; CHRM1 agonist: -4; M5 PAM: 0

How did CCOC(=O)Cc1csc(NC(=O)Cc2ccc(C)cc2)n1 do in these assays?
CHRM1 antagonist: -2; M1 PAM: 2; CHRM5 antagonist: 2; M5 ag: -2; CHRM1 agonist: -4; M5 PAM: -2

How did CCN(C[C@H]1N[C@@](Cc2ccccc2)(C(=O)OC)[C@H]2C(=O)N(C)C(=O)[C@@H]12)S(=O)(=O)c1ccc(C(F)(F)F)cc1 do in these assays?
CHRM1 antagonist: 41*; M1 PAM: -19; CHRM5 antagonist: 0; M5 ag: 3; CHRM1 agonist: 0; M5 PAM: -12

How did O=C(NCc1ccc2c(c1)OCO2)Nc1ccc([N+](=O)[O-])cc1 do in these assays?
CHRM1 antagonist: 20; M1 PAM: -15; CHRM5 antagonist: 38*; M5 ag: 3; CHRM1 agonist: 2; M5 PAM: -18

Results for CCC(C)(C)n1nnnc1C(c1cccs1)N1CCCCC1 (configuration not stated) ?
CHRM1 antagonist: 0; M1 PAM: 0; CHRM5 antagonist: 6; M5 ag: -11; CHRM1 agonist: -5; M5 PAM: 3

What do the screens show for `Cc1ccc(S(=O)(=O)NC(C(=O)Oc2ccc3c(C)c(Cl)c(=O)oc3c2)c2ccccc2)cc1` (configuration not stated)?
CHRM1 antagonist: 9; M1 PAM: -3; CHRM5 antagonist: 5; M5 ag: 0; CHRM1 agonist: -6; M5 PAM: -3

How did CCOC(=S)SCC(=O)Nc1nc(-c2ccc(Br)cc2)cs1 do in these assays?
CHRM1 antagonist: 32*; M1 PAM: 4; CHRM5 antagonist: 13; M5 ag: -3; CHRM1 agonist: -4; M5 PAM: -2

How did COc1ccc(C2CC(c3cc(Br)ccc3F)n3nnnc3N2)cc1 (configuration not stated) do in these assays?
CHRM1 antagonist: -8; M1 PAM: 3; CHRM5 antagonist: -4; M5 ag: -2; CHRM1 agonist: -4; M5 PAM: -4

What do the screens show for `COc1ccc(NC(=S)N(CCCN2CCCCCC2)Cc2cccs2)cc1`?
CHRM1 antagonist: -9; M1 PAM: 6; CHRM5 antagonist: -1; M5 ag: -3; CHRM1 agonist: -6; M5 PAM: 3

Source: PubChem BioAssay
